Screening results deposited in PubChem BioAssay by The Scripps Research Institute Molecular Screening Center.
Sampled rows, rich in hits. Any-hit rate of the full collection: about 3.1%.
LEDGF integ inh: blockers of LEDGF/p75-dependent integrase strand transfer – biochemical, TR-FRET, high throughput, primary screen; inhibition, % at 3.7 µM; TR-FRET IN-LEDGF/p75 DNA integration, Eu/Cy5; AID 743269, 2014; hit rate 0.64% among 370,000; HIV-1 integrase (with human LEDGF/p75);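 active means inhibition above the screen-wide mean plus 3 SD, cut at about 13% in these data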;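 further: signal is the Cy5 over europium emission ratio at 671 and 618 nm; 0% = plate median of compound wells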
PRMT1 FP inh: PRMT1 methyltransferase inhibitors, primary screen, biochemical, fluorescence polarization; Protein arginine N-methyltransferase 1 (Homo sapiens), Q99873; recombinant PRMT1, activity-based probe fluorescence polarization; inhibition, % at 2.79 µM; hit rate 1.3% among 370,000; AID 652257, 2013;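 active means inhibition above about 21% made by adding two undisclosed values, limit read from the data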
RBBP9 inh: human RBBP9 inhibitors, primary screen, biochemical, fluorescence polarization, FP-Rh probe, HTS. hit rate 0.2% among 220,000. inhibition, % at 7.94 µM. recombinant RBBP9. AID 1515, 2009;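 active means inhibition above the campaign mean of all tested compounds plus 3 SD, cut at about 14% in these data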;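 further: plate controls were DMSO wells with RBBP9 for no effect and wells lacking RBBP9 protein for full effect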
Target sequence (O75884 whole entry, looked up): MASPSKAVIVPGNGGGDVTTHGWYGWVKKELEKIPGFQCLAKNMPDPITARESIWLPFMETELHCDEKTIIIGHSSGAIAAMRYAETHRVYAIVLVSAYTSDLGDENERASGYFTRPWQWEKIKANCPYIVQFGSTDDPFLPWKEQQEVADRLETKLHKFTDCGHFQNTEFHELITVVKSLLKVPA
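Controls: DMSO-treated enzyme wells and wells lacking RBBP9 | Material: RBBP9 protein | Technique: Fluorescence polarization | Replication: Single well per compound, no replicates | Buffer or medium: Tris-NaCl-Pluronic buffer, pH 8.0 | Timing: 30 min compound preincubation, 45 min probe labeling, 25 °C | Read-out basis: Percent inhibition from mP, scaled between DMSO and no-protein wells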
UHRF1 binding: UHRF1 methylated DNA binding inhibitors, primary screen, counter-screen for MBD2 inhibitor project, biochemical, TR-FRET, human UHRF1, single concentration; inhibition, % at 4.4 µM; UHRF1 binding to methylated oligo; E3 ubiquitin-protein ligase UHRF1 (Homo sapiens), Q96T88; hit rate 0.75% among 370,000; in the data active means inhibition above about 21%;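 further: UHRF1 SRA domain binding a hemimethylated CpG hairpin DNA probe; 0% = median of test compound wells and 100% = reference inhibitor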
MBD2 inh: inhibitors of MBD2 binding to methylated DNA, primary screen, biochemical, TR-FRET, DNA-binding domain, human; MBD2 binding to methylated oligonucleotide; inhibition, % at 4.4 µM; hit rate 0.31% among 370,000; AID 686964, 2013; in the data active means inhibition above about 13%
Target sequence (Q9UBB5 whole entry, looked up, the tested form may be a part): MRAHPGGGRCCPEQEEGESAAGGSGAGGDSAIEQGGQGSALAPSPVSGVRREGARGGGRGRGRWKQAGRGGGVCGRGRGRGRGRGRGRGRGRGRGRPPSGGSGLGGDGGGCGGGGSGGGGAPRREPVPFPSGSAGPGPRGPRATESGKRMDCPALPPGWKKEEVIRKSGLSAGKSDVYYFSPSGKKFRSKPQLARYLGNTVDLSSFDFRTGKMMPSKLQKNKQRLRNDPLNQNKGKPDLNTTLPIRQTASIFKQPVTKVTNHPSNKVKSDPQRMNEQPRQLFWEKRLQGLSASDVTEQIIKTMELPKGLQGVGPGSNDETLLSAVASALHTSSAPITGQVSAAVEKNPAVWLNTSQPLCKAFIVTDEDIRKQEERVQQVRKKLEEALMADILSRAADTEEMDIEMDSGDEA
ABHD5-PLIN5 inh: ABHD5-PLIN5 interaction inhibitors, primary screen, cell lysate, split luciferase complementation, luminescence; Perilipin-5 (Homo sapiens) + 1-acylglycerol-3-phosphate O-acyltransferase ABHD5 (Homo …; Split G. princeps luciferase complementation, 4 h; inhibition, % at 4 µM; hit rate 0.78% among 360,000;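 active means inhibition above the mean inhibition across every tested compound plus 3 SD, cut at about 22% in these data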;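 further: 0% = DMSO only wells and the 100% control is not disclosed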
IN multimer up: HIV-1 IN multimer formation enhancers, counter-screen for LEDGF/p75 integration inhibitor project, biochemical, TR-FRET; activation, % at 7.7 µM; TR-FRET HIV-1 integrase multimerization; hit rate 17% among 2,000; shares compounds with LEDGF integ inh; in the data active means activation above about 8.9%
TRFRET interf: TR-FRET optical interference artefacts, confirmation, artefact control for LEDGF/p75-dependent integration inhibitor project, biochemical, HIV-1 IN multimerization; 2,000 tested, under 10 active; shares compounds with LEDGF integ inh; AID 1053135, 2014; TR-FRET optical interference counterscreen; inhibition, % at 7.7 µM;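 active means inhibition above the mean over all tested compounds plus 3 SD, which no compound reached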;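 further: 0% = integrase with antibodies and DMSO and 100% = antibodies without integrase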
LEDGF integ conf: inhibitors of HIV-1 IN-LEDGF/p75 DNA integration, confirmation, biochemical, TR-FRET; shares compounds with LEDGF integ inh; TR-FRET LEDGF/p75-dependent HIV-1 integration; inhibition, % at 3.7 µM; hit rate 36% among 2,000; in the data active means inhibition above about 14%
Numbers without * were called inactive; / = no result shown.

SMILES	LEDGF integ inh	PRMT1 FP inh	RBBP9 inh	UHRF1 binding	MBD2 inh	ABHD5-PLIN5 inh	IN multimer up	TRFRET interf	LEDGF integ conf
O=C(CSc1nnc(-c2ccccc2)n1-c1ccc(Cl)cc1)Nc1ccccc1-c1ccccc1	5	-2	/	1	-2	/	/	/	/
COc1ccc(N(C)S(=O)(=O)c2cccc(C(=O)Nc3nnc(C)s3)c2)cc1	-2	-1	/	5	3	2	/	/	/
Oc1ccc(/C=N/NC(=S)Nc2cccnc2)cc1O	21*	4	-11	-2	-9	-2	18*	-66	34*
CCCCCCCCN1C(=O)[C@@H](CC(=O)NCCCOC)C[C@@]2(C(=O)OC)C1=C[C@H](C(C)(C)C)O[C@@H]2C	0	2	/	-3	-2	/	/	/	/
NS(=O)(=O)c1cccc(NC(=O)c2cccc(-c3ccc(O)cc3)c2)c1	18*	0	/	-2	-3	-4	0	-2	-8
Cc1cc(NC(=O)CSc2nnc(-c3ccncc3)n2Cc2ccccc2)n(-c2ccccc2)n1	70*	1	-8	2	2	-5	0	2	-4
COC(=O)[C@]12C=CCN1[C@@H](c1ccc(OC)c(OC)c1)c1c(c3ccccc3n1S(=O)(=O)c1ccc(C)cc1)C2	-2	6	/	1	0	/	/	/	/
Cn1c(=O)c2cc(S(=O)(=O)N3CCN(c4ccc(F)cc4)CC3)ccc2n(C)c1=O	0	-1	/	-1	-9	/	/	/	/
Cc1ccc(-n2nc3c(=O)n(CCCC(=O)NCc4ccccc4C)nc(C)c3c2C)cc1	2	0	/	-1	1	0	/	/	/
O=C1Nc2ccccc2C1Cc1ccccn1 (stereo not drawn)	1	0	-1	0	1	-2	/	/	/
COP(=O)(OC)c1ccc(NCc2cc(O)ccc2O)cc1	20*	22*	/	2	-2	-1	64*	-225	24*
O=C(NCCNC(=O)c1ccco1)c1ccc(F)cc1	-3	2	-7	4	-1	0	/	/	/
COc1ccc(-c2cnc(N)n2CC2CCCO2)cc1 (stereo not drawn)	28*	3	-4	2	8	5	0	2	-5
O=C(CSc1nnc(-c2ccccc2)n1-c1ccc(Cl)cc1)Nc1ccc(OCc2ccccc2)cc1	1	1	/	0	-2	/	/	/	/
NC(=S)NN=Cc1nccc2c(N)cccc12	20*	18	/	-8	-12	-27	15*	-75	17*
O=C(c1ccccc1)c1cccc(NC(=O)c2ccc(Br)o2)c1	18*	-1	-16	-1	-4	-5	-2	10	-4
CN(C)c1ccc(NC(=O)C2C3C=CC(C3)C2C(=O)O)cc1 (stereo not drawn)	50*	18	/	21*	-9	-4	-2	11	2
O=c1cc(-c2ccc(C3CCCCC3)cc2)[nH][nH]1	2	1	-7	-3	-3	-40	/	/	/
CCCN1CCCCC(NC(=O)c2ccc(Cl)cc2Cl)C1=O (stereo not drawn)	0	-5	/	1	7	/	/	/	/
O=C(c1ccccc1)N1CC[C@H]2[C@H](CCCN2Cc2ccccc2)C1	6	2	/	0	-1	/	/	/	/
O=C(c1ccccc1)c1cccs1	-1	2	5	-1	6	2	/	/	/
CN(C)c1ccc(N/C=C/C(=O)c2ccccc2)cc1	15*	22*	11	3	-3	1	5	-24	5
Nc1[nH]c(C(=O)c2ccc(Br)cc2)c(-c2ccccc2Cl)c1C(=O)NCCc1c[nH]c2ccccc12	-3	3	/	-4	-4	/	/	/	/
CC(=O)N1CCC[C@H]1C(=O)O	2	-3	0	-1	-2	-2	/	/	/
COc1ccc(NCc2cc3cc(OC)ccc3[nH]c2=O)cc1	16*	21*	3	-8	-2	0	2	-7	0
SMILES	LEDGF integ inh	PRMT1 FP inh	RBBP9 inh	UHRF1 binding	MBD2 inh	ABHD5-PLIN5 inh	IN multimer up	TRFRET interf	LEDGF integ conf
COc1ccc(NC(=O)Nc2ccc3oc(C)nc3c2)cc1	-1	-4	0	-2	-3	-4	/	/	/
CCN(Cc1ccccc1)c1cc2c(c3c1ccn3C)C1CCC2O1 (stereo not drawn)	13*	4	/	-2	2	0	1	-7	-10
O=C(NCCNCc1ccc(F)cc1)c1ccco1	22*	-5	-2	1	-3	-7	0	-2	-2
COC(=O)[C@]12C[C@H](CC(=O)NCc3cccc(C(F)(F)F)c3)C(=O)N(Cc3ccc4c(c3)OCO4)C1=C[C@H](C(C)C)O[C@@H]2C1CC1	0	-1	/	3	0	/	/	/	/
CCOC(=O)c1cc2c(=Cc3ccc(N(C)C)cc3)c3ccccc3n2[n+]1C	21*	3	/	30*	2	6	20*	-73	54*
CC1=CC2(O)OCCN(CCO)C2=CC1=O (stereo not drawn)	31*	15	9	10	2	19	4	-19	14*
O=C1C=C(Nc2ccccc2O)c2ccccc2C1=O	28*	12	-7	-8	-29	-18	19*	-66	37*
CN(C)S(=O)(=O)c1ccc(C(=O)Nc2cc(=O)n(C)c(=O)n2C)cc1	44*	4	-8	0	2	3	1	-3	1
CC1(OC(=O)CCc2ccccc2)C(=O)C=C2C=C3CCCN3C=C2C1=O (stereo not drawn)	20*	11	/	7	-3	-6	1	-3	23*
CC(C)(C)n1nnnc1C(c1ccccc1)N1CCN(c2ccccc2)CC1 (stereo not drawn)	2	3	/	19	4	2	/	/	/
CCOC(=O)c1ccc2ncc(C(=O)OCC)c(NCCCN3CCOCC3)c2c1	-5	1	-7	6	2	0	/	/	/
Cn1c2ccccc2c2ncn(Cc3ccco3)c(=O)c21	0	6	-4	0	2	13	/	/	/
